Calls of active or inactive are those of the source. The rule behind the calls is not given here.
Tests used:
[1] = Drug uptake in Sprague-Dawley rat liver at 0.1 mg/kg, po qd administered via gavage measured 1 hr post last dose on day 14 by LC-MS/MS analysis; type: ADME, organism-based; details: read-out: Drug uptake
Method in brief: (§1)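 Drug concentration in liver was quantified from tissue homogenates, so these are total levels. Unbound liver concentration was not determined.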

[2] = target: T1, G-protein coupled bile acid receptor 1 (Homo sapiens, UniProt Q8TDU6); test: Agonist activity at human TGR5
T1 sequence (Q8TDU6 whole entry): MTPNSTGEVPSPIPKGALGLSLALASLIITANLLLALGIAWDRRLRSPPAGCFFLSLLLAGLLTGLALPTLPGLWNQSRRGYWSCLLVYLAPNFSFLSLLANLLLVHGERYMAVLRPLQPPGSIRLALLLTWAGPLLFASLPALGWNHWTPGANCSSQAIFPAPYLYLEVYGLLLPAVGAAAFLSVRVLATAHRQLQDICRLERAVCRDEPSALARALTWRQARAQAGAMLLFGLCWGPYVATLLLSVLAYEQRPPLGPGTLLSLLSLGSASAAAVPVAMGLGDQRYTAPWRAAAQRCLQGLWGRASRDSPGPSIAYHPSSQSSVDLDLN

[3] = tested on: Rattus norvegicus; test: Dose normalized AUC (0 to 24 hrs) in Sprague-Dawley rat at 0.03 mg/kg, po qd administered via gavage measured on day 11 by LC-MS/MS analysis; type: ADME, organism-based; details: in vivo
[4] = Clearance in mouse at 5 mg/kg, iv by LC-MS/MS analysis; type: ADME, organism-based; details: in vivo
Method in brief: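 Single IV dose given as a solution. Mouse received 5 mg/kg in 75% PEG300:25% D5W. Dog received 0.5 mg/kg in 20% PEG300, 5% solutol and 75% carbonate buffer pH = 8.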

[5] = AUC (0 to 24 hrs) in Sprague-Dawley rat at 3 mg/kg, po qd administered via gavage measured on day 11 by LC-MS/MS analysis; type: ADME, organism-based; design: dose 3 mg/kg, time < 24 hr, route oral; details: in vivo
[6] = Cmax in Sprague-Dawley rat at 1 mg/kg, po qd administered via gavage measured on day 11 by LC-MS/MS analysis; type: ADME, organism-based; design: dose 1 mg/kg, route oral; details: in vivo
[7] = AUC in mouse at 10 mg/kg, po administered via gavage by LC-MS/MS analysis; type: ADME, organism-based; details: in vivo
Method in brief: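 Single oral dose given as a suspension in 0.5% methylcellulose, 0.5% Tween80 and 99% water. Doses were 10 mg/kg in mouse, 1 mg/kg in rat and 2 mg/kg in dog.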

[8] = tested on: Rattus norvegicus; test: Dose normalized AUC (0 to 24 hrs) in Sprague-Dawley rat at 0.3 mg/kg, po qd administered via gavage measured on day 1 by LC-MS/MS analysis; type: ADME, organism-based; details: in vivo
[9] = Cmax in rat at 10 mg/kg, po administered via gavage by LC-MS/MS analysis; type: ADME, organism-based; design: dose 10 mg/kg, route oral; details: in vivo
Method in brief: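 Rats were dosed IV as a solution in 75% PEG300:25% D5W, or orally as a suspension in 0.5% methylcellulose, 0.5% Tween80 and 99% water.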

[10] = tested on: Rattus norvegicus; test: Dose normalized AUC (0 to 24 hrs) in Sprague-Dawley rat at 0.01 mg/kg, po qd administered via gavage measured on day 11 by LC-MS/MS analysis; type: ADME, organism-based; details: in vivo
[11] = tested on: Rattus norvegicus; test: In vivo agonist activity at FXR in Sprague-Dawley rat assessed as serum triglyceride level at 0.3 mg/kg, po administered once daily for 14 days measured 24 hrs post last dose; type: functional
[12] = Drug uptake in Sprague-Dawley rat liver at 3 mg/kg, po qd administered via gavage measured 7 hrs post last dose on day 14 by LC-MS/MS analysis; type: ADME, organism-based; details: read-out: Drug uptake; method in brief: as §1
[13] = Drug uptake in Sprague-Dawley rat liver at 0.1 mg/kg, po qd administered via gavage measured 7 hrs post last dose on day 14 by LC-MS/MS analysis; type: ADME, organism-based; details: read-out: Drug uptake; method in brief: as §1
[14] = tested on: Rattus norvegicus; test: In vivo agonist activity at FXR in Sprague-Dawley rat assessed as induction of BSEP mRNA level in liver at 0.003 mg/kg, po qd for 14 days measured 7 hrs post last dose on day 14 by qPCR analysis; type: functional, organism-based
[15] = AUC (0 to 24 hrs) in Sprague-Dawley rat at 0.1 mg/kg, po qd administered via gavage measured on day 1 by LC-MS/MS analysis; type: ADME, organism-based; design: time < 24 hr, dose 0.1 mg/kg, route oral; details: in vivo
[16] = Drug uptake in Sprague-Dawley rat liver at 0.003 mg/kg, po qd administered via gavage measured 1 hr post last dose on day 14 by LC-MS/MS analysis; type: ADME, organism-based; details: read-out: Drug uptake; method in brief: as §1
[17] = Volume of distribution at steady state in rat at 3 mg/kg, iv or 1 mg/kg, po administered via gavage by LC-MS/MS analysis; type: ADME, organism-based; details: in vivo, read-out: Vdss
Method in brief: (§2)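 IV dosing used a solution in 75% PEG300:25% D5W for mouse and rat, and a solution in 20% PEG300, 5% solutol, 75% carbonate buffer pH 8 for dog. PO dosing used a suspension in 0.5% methylcellulose, 0.5% Tween80, 99% water for all three species.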

[18] = Oral bioavailability in dog at 2 mg/kg administered via gavage by LC-MS/MS analysis; type: ADME, organism-based, Canis lupus familiaris; details: in vivo; method in brief: as §2
[19] = AUC (0 to 24 hrs) in Sprague-Dawley rat at 0.01 mg/kg, po qd administered via gavage measured on day 1 by LC-MS/MS analysis; type: ADME, organism-based; design: dose 0.01 mg/kg, time < 24 hr, route oral; details: in vivo
[20] = Protein binding in rat plasma at 3 mg/kg, iv or 1 mg/kg, po administered via gavage by LC-MS/MS analysis; type: ADME, organism-based; details: read-out: PPB
[21] = Drug uptake in Sprague-Dawley rat plasma at 0.003 mg/kg, po qd administered via gavage measured 1 hr post last dose on day 14 by LC-MS/MS analysis; type: ADME, organism-based
[22] = Drug uptake in Sprague-Dawley rat plasma at 1 mg/kg, po qd administered via gavage measured 7 hrs post last dose on day 14 by LC-MS/MS analysis; type: ADME, organism-based
[23] = tested on: Rattus norvegicus; test: In vivo agonist activity at FXR in Sprague-Dawley rat assessed as induction of SHP mRNA level in liver at 0.01 mg/kg, po qd for 14 days measured 7 hrs post last dose on day 14 by qPCR analysis; type: functional, organism-based
[24] = tested on: Rattus norvegicus; test: In vivo agonist activity at FXR in po dosed Sprague-Dawley rat assessed as induction of FGF15 protein level in plasma administered once daily for 14 days measured 7 hrs post last dose on day 14; type: functional, organism-based

Compound: O=C(O)c1cc(F)c2nc(N3C4CCC3CC(OCc3c(-c5ccccc5OC(F)(F)F)noc3C3CC3)C4)sc2c1 (centres undefined)
- concentration at 1 h [1]: 27.4 nM
- EC50 [2]: > 10 µM
- AUC/dose [3]: 658 nM·h
- clearance [4]: 5.3 mL/min/kg
- AUC at 24 h [5]: 1.69 µM·h
- Cmax [6]: 43.1 nM
- AUC [7]: 4.79 µM·h
- AUC/dose [8]: 390 nM·h
- Cmax [9]: 2280 nM
- AUC/dose [10]: 496 nM·h
- Activity [11]: 79%
- concentration at 7 h [12]: 640 nM
- concentration at 7 h [13]: 45 nM
- Activity [14]: Active
- AUC(0-t) at 24 h [15]: 0.041 µM·h
- concentration at 1 h [16]: 2.92 nM
- Vd [17]: 0.72 L/kg
- bioavailability [18]: 10%
- AUC(0-t) at 24 h [19]: 0.004 µM·h
- fraction unbound [20]: 0.001
- concentration at 1 h [21]: 0.2 nM
- concentration at 7 h [22]: 40.5 nM
- Activity [23]: Active
- Activity [24]: Dose-dependent effect
